Active and inactive are the calls of the source. The rule behind the calls is not given here.
What was measured:
Prothrombin [1] = molecular target: T1, Prothrombin (Homo sapiens, UniProt P00734); experiment: Partial allosteric inhibition of human thrombin at 300 uM using spectrozyme TH as substrate pretreated for 10 mins followed by substrate addition by spectrophotometric method relative to control
Prothrombin [2] = molecular target: T1, Prothrombin; experiment: Partial allosteric inhibition of human thrombin using spectrozyme TH as substrate pretreated for 10 mins followed by substrate addition by spectrophotometric method
Summary of the method: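 Chromogenic substrate hydrolysis by thrombin read spectrophotometrically in 20 mM Tris-HCl pH 7.4 with […], 100 mM NaCl and 0.1% PEG 8000 at 25 °C. Sigmoidal fits gave IC50 and efficacy (ΔY). Errors ±1 S.E.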

Prothrombin [3] = molecular target: T1, Prothrombin; experiment: Partial allosteric inhibition of human thrombin at 500 uM using spectrozyme TH as substrate pretreated for 10 mins followed by substrate addition by spectrophotometric method relative to control
[4] = system: CCOC(=O)c1c(C)oc2cc(OCCc3ccccc3)c(OCc3oc4cc(OC)c(OS(=O)(=O)O)cc4c3C(=O)OCC)cc12; experiment: Non competitive inhibition of human thrombin assessed as substrate Vmax at 1 uM using varying levels of spectrozyme TH as substrate measured after 10 mins by Michaelis-Menten plot analysis (reference value: 51.0 +/- 2.8 mAU/min)
[5] = system: CCOC(=O)c1c(C)oc2cc(OCCc3ccccc3)c(OCc3oc4cc(OC)c(OS(=O)(=O)O)cc4c3C(=O)OCC)cc12; experiment: Non competitive inhibition of human thrombin assessed as substrate Vmax at 10 uM using varying levels of spectrozyme TH as substrate measured after 10 mins by Michaelis-Menten plot analysis (reference value: 51.0 +/- 2.8 mAU/min)
[6] = system: CCOC(=O)c1c(C)oc2cc(OCCc3ccccc3)c(OCc3oc4cc(OC)c(OS(=O)(=O)O)cc4c3C(=O)OCC)cc12; experiment: Non competitive inhibition of human thrombin assessed as substrate Vmax at 40 uM using varying levels of spectrozyme TH as substrate measured after 10 mins by Michaelis-Menten plot analysis (reference value: 51.0 +/- 2.8 mAU/min)
[7] = system: CCOC(=O)c1c(C)oc2cc(OCCc3ccccc3)c(OCc3oc4cc(OC)c(OS(=O)(=O)O)cc4c3C(=O)OCC)cc12; experiment: Non competitive inhibition of human thrombin assessed as substrate Km at 1 uM using varying levels of spectrozyme TH as substrate measured after 10 mins by Michaelis-Menten plot analysis (reference value: 9.3 +/- 2.8 uM)
[8] = system: CCOC(=O)c1c(C)oc2cc(OCCc3ccccc3)c(OCc3oc4cc(OC)c(OS(=O)(=O)O)cc4c3C(=O)OCC)cc12; experiment: Non competitive inhibition of human thrombin assessed as substrate Km at 2 uM using varying levels of spectrozyme TH as substrate measured after 10 mins by Michaelis-Menten plot analysis (reference value: 9.3 +/- 2.8 uM)
[9] = system: CCOC(=O)c1c(C)oc2cc(OCCc3ccccc3)c(OCc3oc4cc(OC)c(OS(=O)(=O)O)cc4c3C(=O)OCC)cc12; experiment: Non competitive inhibition of human thrombin assessed as substrate Km at 10 uM using varying levels of spectrozyme TH as substrate measured after 10 mins by Michaelis-Menten plot analysis (reference value: 9.3 +/- 2.8 uM)
[10] = system: CCOC(=O)c1c(C)oc2cc(OCCc3ccccc3)c(OCc3oc4cc(OC)c(OS(=O)(=O)O)cc4c3C(=O)OCC)cc12; experiment: Non competitive inhibition of human thrombin assessed as substrate Km at 40 uM using varying levels of spectrozyme TH as substrate measured after 10 mins by Michaelis-Menten plot analysis (reference value: 9.3 +/- 2.8 uM)
[11] = system: CCOC(=O)c1c(C)oc2cc(OCc3ccccc3)c(OCc3oc4cc(OCC5CCCCC5)c(OS(=O)(=O)O)cc4c3C(=O)OCC)cc12; experiment: Mixed-type inhibition of human thrombin assessed as substrate Vmax at 1 uM using varying levels of spectrozyme TH as substrate measured after 10 mins by Michaelis-Menten plot analysis (reference value: 48.2 +/- 2.8 mAU/min)
[12] = system: CCOC(=O)c1c(C)oc2cc(OCc3ccccc3)c(OCc3oc4cc(OCC5CCCCC5)c(OS(=O)(=O)O)cc4c3C(=O)OCC)cc12; experiment: Mixed-type inhibition of human thrombin assessed as substrate Vmax at 2 uM using varying levels of spectrozyme TH as substrate measured after 10 mins by Michaelis-Menten plot analysis (reference value: 48.2 +/- 2.8 mAU/min)
[13] = system: CCOC(=O)c1c(C)oc2cc(OCc3ccccc3)c(OCc3oc4cc(OCC5CCCCC5)c(OS(=O)(=O)O)cc4c3C(=O)OCC)cc12; experiment: Mixed-type inhibition of human thrombin assessed as substrate Vmax at 10 uM using varying levels of spectrozyme TH as substrate measured after 10 mins by Michaelis-Menten plot analysis (reference value: 48.2 +/- 2.8 mAU/min)
[14] = system: CCOC(=O)c1c(C)oc2cc(OCc3ccccc3)c(OCc3oc4cc(OCC5CCCCC5)c(OS(=O)(=O)O)cc4c3C(=O)OCC)cc12; experiment: Mixed-type inhibition of human thrombin assessed as substrate Vmax at 40 uM using varying levels of spectrozyme TH as substrate measured after 10 mins by Michaelis-Menten plot analysis (reference value: 48.2 +/- 2.8 mAU/min)
[15] = system: CCOC(=O)c1c(C)oc2cc(OCc3ccccc3)c(OCc3oc4cc(OCC5CCCCC5)c(OS(=O)(=O)O)cc4c3C(=O)OCC)cc12; experiment: Mixed-type inhibition of human thrombin assessed as substrate Km at 1 uM using varying levels of spectrozyme TH as substrate measured after 10 mins by Michaelis-Menten plot analysis (reference value: 8.6 +/- 2.8 uM)
[16] = system: CCOC(=O)c1c(C)oc2cc(OCc3ccccc3)c(OCc3oc4cc(OCC5CCCCC5)c(OS(=O)(=O)O)cc4c3C(=O)OCC)cc12; experiment: Mixed-type inhibition of human thrombin assessed as substrate Km at 2 uM using varying levels of spectrozyme TH as substrate measured after 10 mins by Michaelis-Menten plot analysis (reference value: 8.6 +/- 2.8 uM)
[17] = system: CCOC(=O)c1c(C)oc2cc(OCc3ccccc3)c(OCc3oc4cc(OCC5CCCCC5)c(OS(=O)(=O)O)cc4c3C(=O)OCC)cc12; experiment: Mixed-type inhibition of human thrombin assessed as substrate Km at 10 uM using varying levels of spectrozyme TH as substrate measured after 10 mins by Michaelis-Menten plot analysis (reference value: 8.6 +/- 2.8 uM)
[18] = system: CCOC(=O)c1c(C)oc2cc(OCc3ccccc3)c(OCc3oc4cc(OCC5CCCCC5)c(OS(=O)(=O)O)cc4c3C(=O)OCC)cc12; experiment: Mixed-type inhibition of human thrombin assessed as substrate Km at 40 uM using varying levels of spectrozyme TH as substrate measured after 10 mins by Michaelis-Menten plot analysis (reference value: 8.6 +/- 2.8 uM)

Row | Compound | inhibition (Prothrombin [1]) | Efficacy (Prothrombin [2]) | IC50 (Prothrombin [2]) | inhibition (Prothrombin [3]) | also measured
1 | CCOC(=O)c1c(C)oc2cc(OCc3cccc(OC(C)C)c3)c(OS(=O)(=O)O)cc12 | – | – | > 500 µM | > 50% | –
2 | CCOC(=O)c1c(C)oc2cc(OCc3cccc(OS(=O)(=O)O)c3)c(OS(=O)(=O)O)cc12 | – | – | > 500 µM | > 50% | –
3 | CCOC(=O)c1c(C)oc2cc(OCc3ccccc3)c(OS(=O)(=O)O)cc12 | – | 72% | 134 µM | > 50% | –
4 | Cc1oc2cc(OCc3ccccc3)c(OS(=O)(=O)O)cc2c1C(=O)O | – | – | > 500 µM | > 50% | –
5 | CCOC(=O)c1c(C)oc2cc(OC)c(OCc3cccc(S(=O)(=O)O)c3)cc12 | – | 101% | 134 µM | > 50% | –
6 | CCOC(=O)c1c(C)oc2cc(OCc3ccc(OC(C)C)cc3)c(OS(=O)(=O)O)cc12 | – | – | > 500 µM | > 50% | –
7 | COc1cc2oc(C)c(C(=O)OCCOS(=O)(=O)O)c2cc1OS(=O)(=O)O | – | – | > 500 µM | > 50% | –
8 | Prothrombin (Homo sapiens) (from UniProt P00734) | – | – | – | – | Vmax [4]: 44.1 mAU/min; Vmax [5]: 30.9 mAU/min; Vmax [6]: 23.7 mAU/min; Km [7]: 8.3 µM; Km [8]: 9.2 µM; Km [9]: 7.4 µM; Km [10]: 6.8 µM; Vmax [11]: 43.8 mAU/min; Vmax [12]: 38.7 mAU/min; Vmax [13]: 32.5 mAU/min; Vmax [14]: 26.5 mAU/min; Km [15]: 8.8 µM; Km [16]: 10.7 µM; Km [17]: 29.7 µM; Km [18]: 61 µM
9 | CCOC(=O)c1c(C)oc2cc(OCc3ccccc3)c(OCc3cccc(S(=O)(=O)O)c3)cc12 | – | – | > 500 µM | > 50% | –
10 | CCOC(=O)c1c(C)oc2cc(OCc3cccc(OCOC)c3)c(OS(=O)(=O)O)cc12 | – | 75.9% | 229 µM | > 50% | –
11 | COC(=O)c1c(C)oc2cc(OCc3cccc(OS(=O)(=O)O)c3)c(OCc3cccc(S(=O)(=O)O)c3)cc12 | – | – | > 500 µM | > 50% | –
12 | COc1cc2oc(C)c(C(=O)OCc3ccccc3)c2cc1OS(=O)(=O)O | – | 95% | 168 µM | > 50% | –

Second part, led by results:

Row | inhibition (Prothrombin [1]) | Efficacy (Prothrombin [2]) | IC50 (Prothrombin [2]) | inhibition (Prothrombin [3]) | Compound | also measured
13 | > 50% | 57% | 2.6 µM | – | CCOC(=O)c1c(C)oc2cc(OCc3cccc(OC(C)C)c3)c(OCc3oc4cc(OC)c(OS(=O)(=O)O)cc4c3C(=O)OCC)cc12 | –
14 | – | – | > 500 µM | > 50% | CCOC(=O)c1c(C)oc2cc(OCC3CCCCC3)c(OS(=O)(=O)O)cc12 | –
15 | > 50% | 66% | 2.6 µM | – | CCOC(=O)c1c(COc2cc3c(C(=O)OCc4ccc(OCOC)cc4)c(C)oc3cc2OC)oc2cc(OC)c(OS(=O)(=O)O)cc12 | –
16 | > 50% | 68% | 4.9 µM | – | CCCOC(=O)c1c(COc2cc3c(C(=O)OCc4ccccc4)c(C)oc3cc2OC)oc2cc(OC)c(OS(=O)(=O)O)cc12 | –
17 | > 50% | 77% | 3.8 µM | – | CCOC(=O)c1c(C)oc2cc(OC)c(OCc3oc4cc(OCC5CCCCC5)c(OS(=O)(=O)O)cc4c3C(=O)OCC)cc12 | –
18 | inactive | – | > 300 µM | – | CCOC(=O)c1c(C)oc2cc(Oc3cccc(OS(=O)(=O)O)c3)c(OCc3oc4cc(OC)c(OS(=O)(=O)O)cc4c3C(=O)OCC)cc12 | –
19 | > 50% | 93% | 8.7 µM | – | CCOC(=O)c1c(C)oc2cc(OCC3CCCCC3)c(OCc3oc4cc(OCC5CCCCC5)c(OS(=O)(=O)O)cc4c3C(=O)OCC)cc12 | –
20 | > 50% | 57% | 2 µM | – | CCOC(=O)c1c(C)oc2cc(OCc3ccccc3)c(OCc3oc4cc(OC)c(OS(=O)(=O)O)cc4c3C(=O)OCC)cc12 | –
21 | > 50% | 63% | 2.6 µM | – | CCOC(=O)c1c(C)oc2cc(OCC3CCCCC3)c(OCc3oc4cc(OC)c(OS(=O)(=O)O)cc4c3C(=O)OCC)cc12 | –
22 | > 50% | 61% | 3.3 µM | – | CCOC(=O)c1c(C)oc2cc(OCc3ccc(OCOC)cc3)c(OCc3oc4cc(OC)c(OS(=O)(=O)O)cc4c3C(=O)OCC)cc12 | –
23 | > 50% | 58% | 3.2 µM | – | CCOC(=O)c1c(COc2cc3c(C(=O)OCCc4ccccc4)c(C)oc3cc2OC)oc2cc(OC)c(OS(=O)(=O)O)cc12 | –
24 | > 50% | 59% | 4 µM | – | CCOC(=O)c1c(C)oc2cc(OCc3cccc(OCOC)c3)c(OCc3oc4cc(OC)c(OS(=O)(=O)O)cc4c3C(=O)OCC)cc12 | –
25 | inactive | – | > 300 µM | – | CCOC(=O)c1c(C)oc2cc(OS(=O)(=O)O)c(OCc3oc4cc(OC)c(OS(=O)(=O)O)cc4c3C(=O)OCC)cc12 | –
26 | > 50% | 74% | 2.3 µM | – | CCOC(=O)c1c(C)oc2cc(OCc3ccc(OC(C)C)cc3)c(OCc3oc4cc(OC)c(OS(=O)(=O)O)cc4c3C(=O)OCC)cc12 | –
27 | > 50% | 74% | 14 µM | – | CCOC(=O)c1c(C)oc2cc(OCc3ccccc3)c(OCc3oc4cc(OC)c(OS(=O)(=O)O)cc4c3C(=O)OCCOS(=O)(=O)O)cc12 | –

Source: ChEMBL document CHEMBL4184294, “A small group of sulfated benzofurans induces steady-state submaximal inhibition of thrombin” (Bioorg Med Chem Lett, 2018)
